Source: PubChem BioAssay
The source made the active and inactive calls.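 How the source made its calls, unless noted: active means viability at or under a set limit in both replicates, limit being median viability minus 3 SD (cut at about 48% in these data, passing the limit was not always enough); inconclusive means at or under the limit in just one replicate; inactive means at or above the limit in both replicates.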

Tests used:
[1] = reducers of endogenous Her2 protein level, primary screen, SKBR3 breast tumor cells, AlphaScreen, ATP viability (AID 461;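 active means Her2 level under about 52% in both replicate screens, with viability over 70% of control, limit read from the data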;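 on Her2 level: lower value means less Her2 protein in the cells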;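 on viability: percent of carrier control wells set as 100% viability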); details: 18-24 h, measured here: SKBR3 viability, ATP luminescence, at 10 µM
[2] = biological target: Receptor tyrosine-protein kinase erbB-2 (Homo sapiens) (UniProt P04626); test: as above; details: 18-24 h, at 10 µM, stronger effect = lower value
Receptor tyrosine-protein kinase erbB-2 (Homo sapiens), sequence (P04626 whole entry, looked up): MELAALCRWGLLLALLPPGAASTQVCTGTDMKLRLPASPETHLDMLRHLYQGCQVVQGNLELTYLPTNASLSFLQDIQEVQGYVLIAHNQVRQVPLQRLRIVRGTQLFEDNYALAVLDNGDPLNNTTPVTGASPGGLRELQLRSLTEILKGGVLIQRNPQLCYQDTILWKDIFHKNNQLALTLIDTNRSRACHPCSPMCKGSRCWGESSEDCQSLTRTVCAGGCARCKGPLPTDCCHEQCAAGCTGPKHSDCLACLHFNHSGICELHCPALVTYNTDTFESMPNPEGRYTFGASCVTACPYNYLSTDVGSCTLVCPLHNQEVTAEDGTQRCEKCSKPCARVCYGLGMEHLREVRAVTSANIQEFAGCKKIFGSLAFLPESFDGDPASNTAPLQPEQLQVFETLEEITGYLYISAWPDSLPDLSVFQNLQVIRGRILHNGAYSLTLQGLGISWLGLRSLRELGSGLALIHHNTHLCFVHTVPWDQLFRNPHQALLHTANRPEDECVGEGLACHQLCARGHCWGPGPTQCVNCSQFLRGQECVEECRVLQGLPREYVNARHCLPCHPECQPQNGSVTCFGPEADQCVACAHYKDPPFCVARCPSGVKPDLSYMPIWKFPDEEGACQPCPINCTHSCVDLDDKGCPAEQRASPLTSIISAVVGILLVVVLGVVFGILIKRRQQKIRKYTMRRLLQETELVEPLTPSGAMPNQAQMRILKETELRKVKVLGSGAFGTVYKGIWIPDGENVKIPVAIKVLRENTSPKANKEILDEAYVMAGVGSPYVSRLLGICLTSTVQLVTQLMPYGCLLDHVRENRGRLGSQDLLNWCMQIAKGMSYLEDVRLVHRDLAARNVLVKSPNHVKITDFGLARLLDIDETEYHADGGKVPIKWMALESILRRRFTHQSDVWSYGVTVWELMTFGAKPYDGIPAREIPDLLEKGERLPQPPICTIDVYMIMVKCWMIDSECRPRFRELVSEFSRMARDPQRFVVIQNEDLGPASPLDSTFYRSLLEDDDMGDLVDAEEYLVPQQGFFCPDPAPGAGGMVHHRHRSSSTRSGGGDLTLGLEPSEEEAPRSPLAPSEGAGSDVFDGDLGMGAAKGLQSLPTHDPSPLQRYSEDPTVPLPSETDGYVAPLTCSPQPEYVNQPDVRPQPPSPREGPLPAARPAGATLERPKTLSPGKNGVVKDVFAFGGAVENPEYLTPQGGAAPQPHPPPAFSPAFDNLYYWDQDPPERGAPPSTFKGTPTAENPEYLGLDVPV

[3] = SK-BR-3 cell growth inhibitors, pilot screen, 24 h, human (AID 572;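 active means viability at or below 10% of carrier control in both of two separate runs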;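 further: compound exposure lasted between 18 and 24 h rather than exactly 24 h; 100% = carrier-treated control wells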); details: SK-BR-3 viability, CellTiter-Glo luminescence, at 10 µM, stronger effect = lower value
[4] = HUVEC growth inhibition – cell-based, human, primary screen (AID 575;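 active means viability at or below 30% in both replicate assays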;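 further: 100% = median of untreated cell wells with 0.1% DMSO on each plate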); details: HUVEC proliferation, CellTiter-Glo luminescence, 72 h; at 10 µM; stronger effect = lower value
Method in brief: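 Timing: 72 h treatment at 37 °C; material: HUVEC primary cells; technique: CellTiter-Glo luminescence measuring cellular ATP; controls: vehicle and MePR control wells; measure: percent of median DMSO-control luminescence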

[5] = growth inhibitors of H69AR lung tumor, primary screen, human, duplicate replicates (AID 580); details: H69AR lung tumor cells viability, ATP luminescence, 72 h; at 10 µM; stronger effect = lower value;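 further: 100% = mean luminescence of untreated wells and 0% = no signal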
[6] = reversal of MRP1-mediated doxorubicin resistance, pilot screen, H69AR cells, doxorubicin co-treatment (AID 601;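 active means viability loss from added drug above about 55%, and viability with drug at most 40%, in both replicates, limit read from the data, passing the limit was not always enough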); details: CellTiter-Glo, 72 h, at 10 µM; for differential viability (reversal): stronger effect = higher value
[7] = 384-well plate pilot, post-Golgi transport modulator project, inhibition of yeast transport mutant growth (AID 636; in the data active means inhibition above about 31%); details: absorbance 615 nm, about 18 h, stronger effect = higher value
[8] = growth suppression of yeast trafficking mutant, preliminary HTS, modulators of trafficking downstream of Golgi apparatus project, 1536-format plate, OD 615 nm (AID 637; in the data active means inhibition above about 30%); details: yeast transport mutant growth, absorbance 615 nm, 18 h; stronger effect = higher value
[9] = H69AR cells + 2 uM doxorubicin, measured here: viability with 2 uM doxorubicin, stronger effect = lower value
[10] = H69AR cells, compound alone cytotoxicity

| Structure (SMILES) | viability [1] [%] | Her2 level [2] | viability [3] | viability [4] | viability [5] | differential viability (reversal) ([6]; H69AR cells + 2 uM doxorubicin) | viability [6, 9] [%] | viability [6, 10] [%] | inhibition [7] | inhibition [8] |
| --- | --- | --- | --- | --- | --- | --- | --- | --- | --- | --- |
| O=C(NCCCNC(=O)c1ccccn1)c1ccccn1 | 106 | 75% (inactive) | 106% (inactive) | 79.6% (inactive) | 91.5% (inactive) | -0.68% (inactive) | 92.1 | 91.5 | -5.89% (inactive) | -3.49% (inactive) |
| Cc1cc(C(=O)NCc2cccnc2)n(-c2ccccc2)n1 | 93.5 | 97% (inactive) | 93.5% (inactive) | 102% (inactive) | 107% (inactive) | 14.4% (inactive) | 92.9 | 107 | -0.93% (inactive) | -6.07% (inactive) |
| CCOc1ccc(C(=O)N2CCN(c3ccccc3)CC2)cc1OCC | 104 | 102% (inactive) | 104% (inactive) | 90% (inactive) | 83.5% (inactive) | -14.8% (inactive) | 98.3 | 83.5 | 2.47% (inactive) | 9.51% (inactive) |
| O=C(COC(=O)C1CC1)c1c[nH]c2ccccc12 | 93.5 | 107% (inactive) | 93.5% (inactive) | 105% (inactive) | 115% (inactive) | 14.9% (inactive) | 100 | 115 | 3.24% (inactive) | -11.3% (inactive) |
| Cc1cc2n(n1)C(c1ccccc1)Nc1ccccc1-2 (stereo not given) | 97 | 104% (inactive) | 97% (inactive) | 77.1% (inactive) | 90.7% (inactive) | 1.64% (inactive) | 89.1 | 90.7 | -6% (inactive) | -6.13% (inactive) |
| c1coc(Cn2nnnc2CN2CCN(C3CCCC3)CC2)c1 | 90.5 | 107% (inactive) | 90.5% (inactive) | 92.8% (inactive) | 93.2% (inactive) | 4.64% (inactive) | 88.6 | 93.2 | -4.67% (inactive) | -8.41% (inactive) |
| O/N=C/c1ccc(OCC(O)COc2ccc(/C=N/O)cc2)cc1 | 89.5 | 112% (inactive) | 89.5% (inactive) | 75.9% (inactive) | 90.1% (inactive) | -1.19% (inactive) | 91.3 | 90.1 | -1.54% (inactive) | 4.83% (inactive) |
| Cc1cc(C)n2nc(S(=O)(=O)N(C)Cc3ccccc3)nc2n1 | 80 | 91% (inactive) | 80% (inactive) | 122% (inactive) | 93.4% (inactive) | 4.15% (inactive) | 89.2 | 93.4 | -7.16% (inactive) | -5.67% (inactive) |
| COc1cccc(CNC(=O)C2CCN(c3cnccn3)CC2)c1 | 87.5 | 118% (inactive) | 87.5% (inactive) | 88.4% (inactive) | 96.2% (inactive) | 8.93% (inactive) | 87.3 | 96.2 | -4.67% (inactive) | 16.8% (inactive) |
| COc1cc2c(cc1OC)-c1cc(Nc3ccc4c(c3)OCCO4)nc(=O)n1CC2 | 91.5 | 82.5% (inactive) | 91.5% (inactive) | 63.2% (inactive) | 71.2% (inactive) | -6.86% (inactive) | 78.1 | 71.2 | -0.91% (inactive) | -4.17% (inactive) |
| O=C(Cn1nnc(-c2ccccc2)n1)Nc1ccccc1N1CCOCC1 | 99.5 | 98% (inactive) | 99.5% (inactive) | 110% (inactive) | 93.3% (inactive) | 0.8% (inactive) | 92.5 | 93.3 | -7.2% (inactive) | 0.66% (inactive) |
| COC(=O)c1cc(=O)nc2sc(-c3cccs3)nn12 | 115 | 85% (inactive) | 115% (inactive) | 84% (inactive) | 93.4% (inactive) | 8.2% (inactive) | 85.2 | 93.4 | -4.86% (inactive) | 5.24% (inactive) |
| COc1ccc2c(c1)[nH]c1c(=O)n(CCN(C)C)cnc12 | 105 | 85.5% (inactive) | 105% (inactive) | 104% (inactive) | 91.8% (inactive) | -8.28% (inactive) | 100 | 91.8 | -3.16% (inactive) | 1.48% (inactive) |
| CCOC(=O)N1CCN(c2c(N3CCc4ccccc4C3)c(=O)c2=O)CC1 | 87 | 86% (inactive) | 87% (inactive) | 99.9% (inactive) | 91.7% (inactive) | 6.33% (inactive) | 85.4 | 91.7 | -2% (inactive) | -3.11% (inactive) |
| Cc1cc(NC(=O)CCC(=O)N(c2cccnc2)C(C(=O)NC2CCCC2)c2ccccc2F)no1 (stereo not given) | 99 | 104% (inactive) | 99% (inactive) | 99.4% (inactive) | 93.3% (inactive) | 4.7% (inactive) | 88.6 | 93.3 | 3.2% (inactive) | -2.46% (inactive) |
| COCCNC(=O)c1cc2c(-c3ccccc3F)nn(C)c2s1 | 109 | 74% (inactive) | 109% (inactive) | 60.9% (inactive) | 93.9% (inactive) | 24.6% (inactive) | 69.3 | 93.9 | -6.53% (inactive) | -2.42% (inactive) |
| CCOC(=O)c1ccc(N2C(=O)CC(NC3CCN(C(=O)c4ccc(F)cc4)CC3)C2=O)cc1 (stereo not given) | 102 | 126% (inactive) | 102% (inactive) | 103% (inactive) | 110% (inactive) | 14% (inactive) | 96 | 110 | 1.45% (inactive) | -5% (inactive) |
| Cc1nc2c3cnn(-c4ccccc4)c3ncn2n1 | 104 | 86% (inactive) | 104% (inactive) | 79.6% (inactive) | 96.7% (inactive) | 14.2% (inactive) | 82.5 | 96.7 | -3.87% (inactive) | 1.64% (inactive) |
| Cn1c(=O)n(CC(=O)OCc2ccccc2)c(=O)c2c1nc1n2CCCN1C1CCCCC1 | 81 | 86% (inactive) | 81% (inactive) | 96.4% (inactive) | 78.7% (inactive) | 32.8% (inactive) | 45.9 | 78.7 | -6.35% (inactive) | -0.16% (inactive) |
| CCn1c(C(=O)N2CCCC(C(=O)NCCCc3ccccc3)C2)cc2sccc21 (stereo not given) | 102 | 96.5% (inactive) | 102% (inactive) | 64.3% (inactive) | 96.7% (inactive) | 3.47% (inactive) | 93.2 | 96.7 | -2.08% (inactive) | -9.84% (inactive) |
| COc1ccc(C)cc1NC(=O)COCC(=O)O | 106 | 114% (inactive) | 106% (inactive) | 92.4% (inactive) | 103% (inactive) | 7.92% (inactive) | 95.2 | 103 | -6.89% (inactive) | -3.49% (inactive) |
| CCOC(=O)c1oc2ccccc2c1CSc1nnnn1-c1ccc(C)cc1 | 94.5 | 99% (inactive) | 94.5% (inactive) | 83.2% (inactive) | 69.3% (inactive) | -18.7% (inactive) | 88 | 69.3 | 2.08% (inactive) | -6.98% (inactive) |
| COc1ccc2c(c1)C1(C)CC(C)(C)N2C(=O)N1c1ccccc1 (stereo not given) | 101 | 89.5% (inactive) | 101% (inactive) | 61.5% (inactive) | 67.3% (inactive) | -16.7% (inactive) | 84 | 67.3 | -5.07% (inactive) | -5.41% (inactive) |
| Cc1cc(NC(=O)CSc2nccn2-c2ccc(F)cc2)no1 | 85.5 | 81.5% (inactive) | 85.5% (inactive) | 83.4% (inactive) | 104% (inactive) | 15.8% (inactive) | 88.4 | 104 | -2.99% (inactive) | -3.17% (inactive) |
| CC(=O)C1=C(O)C(=O)N(Cc2cccnc2)C1c1ccccc1 (stereo not given) | 101 | 114% (inactive) | 101% (inactive) | 97.8% (inactive) | 105% (inactive) | 10% (inactive) | 95.3 | 105 | -6.13% (inactive) | -1.77% (inactive) |
| COc1cc(OC)cc(C(=O)N2CCN(C(=O)c3ccc(OC)c(OC)c3)CC2)c1 | 100 | 104% (inactive) | 100% (inactive) | 86.1% (inactive) | 92.4% (inactive) | -11.1% (inactive) | 103 | 92.4 | -1.84% (inactive) | -6.45% (inactive) |
| CC(=O)c1cccc(S(=O)(=O)N2CCC(n3nnc4cc(F)ccc43)CC2)c1 | 88 | 92.5% (inactive) | 88% (inactive) | 92.9% (inactive) | 93.9% (inactive) | 8.11% (inactive) | 85.8 | 93.9 | -5.14% (inactive) | -2.62% (inactive) |
| CCc1ccccc1NC(=O)CCc1nc(-c2ccc(C)cc2)no1 | 95 | 71.5% (inactive) | 95% (inactive) | 83% (inactive) | 99.3% (inactive) | 3.1% (inactive) | 96.2 | 99.3 | -4.61% (inactive) | -3.67% (inactive) |
| O=C(COC(=O)CSc1nnc(-c2ccc(Cl)cc2)o1)NCc1ccc2c(c1)OCO2 | 98 | 84% (inactive) | 98% (inactive) | 90.8% (inactive) | 104% (inactive) | 3.27% (inactive) | 100 | 104 | -4.19% (inactive) | 0.79% (inactive) |
